Measurements reported in ChEMBL document CHEMBL5321232, “Synthesis and biological evaluation of dual MDM2/XIAP inhibitors based on the tetrahydroquinoline scaffold” (Eur J Med Chem, 2023).
Activity calls are given as the source filed them. The rule behind the calls is not given here.

Columns and labels:
[1] = Antiproliferative activity against human EU-1 cells assessed as inhibition of cell growth incubated for 44 hrs by WST assay; type: functional, cell-based; details: EU-1, 44 h
How it was run: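 Pediatric ALL-derived EU-1 cells grown in RPMI 1640 with 10% FBS, 2 mmol/L L-glutamine and penicillin/streptomycin at 37 °C, 5% CO2. Compounds given at graded concentrations for 44 h. WST (25 μg/well) then added for a further 4 h. OD read at 450 nm against a 620 nm reference, with cell-free wells for background.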

MDA-MB-231 = assay: Antiproliferative activity against human MDA-MB-231 cells assessed as inhibition of cell growth incubated for 72 hrs by MTS assay; type: functional, cell-based; details: MDA-MB-231, 72 h
How it was run: (§1)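 Cells seeded at 3,000–8,000 per well according to growth rate and incubated overnight. They were then exposed to compounds over 3 nM–100 μM for 72 h, four replicates per concentration. MTS added, 1.5 h in the dark at 37 °C, absorbance read at 490 nm. IC50 normalized to untreated cells and fitted by nonlinear regression.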

CWR22R [2] = assay: Antiproliferative activity against human 22Rv1 cells assessed as inhibition of cell growth incubated for 72 hrs by MTS assay; type: functional, cell-based; details: 22Rv1, 72 h; how it was run: as §1
A-375 [3] = assay: Inhibition of colony formation in human A-375 cells assessed as reduction in number of clonogenic cells at 1 to 10 uM incubated for 10 days and subsequent media replacement with compound for every 3 days by crystal violet staining based microscopic analysis; type: functional, cell-based; details: dose 1-10 µM, time 10.0 day
How it was run: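 A375 cells in log phase were seeded at 250 per well and incubated 48 h. They were then treated with 1, 5 or 10 μM for 10 days, with medium ± compound changed every 3 days. Colonies were methanol-fixed, stained with 0.5% crystal violet and counted by microscopy. Colony area expressed versus vehicle (100%) as mean ± SEM of three biological replicates.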

CWR22R [4] = assay: Inhibition of colony formation in human 22Rv1 cells assessed as reduction in number of clonogenic cells incubated for 14 days and subsequent media replacement with compound for every 3 days by crystal violet staining based microscopic analysis; type: functional, cell-based; details: dose 1-10 µM, time 14.0 day
How it was run: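 22Rv1 cells in log phase were seeded at 2,000 per well and incubated 72 h. They were then treated with 1, 5 or 10 μM for 14 days, with medium ± compound renewed every 3 days. Colonies were fixed in cold methanol, stained with 0.5% crystal violet and counted microscopically. Run in triplicate; area expressed relative to vehicle (100%) as mean ± SEM of three biological replicates.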

EU-1 [5] = assay: Downregulation of MDM2 expression in human EU-1 cells upto 1 uM by Western blot analysis; type: functional, cell-based; details: time 8.0 hrs, TDE = time-dependent effect
How it was run: (§2)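 EU-1 cells were treated at the doses and times indicated; for caspase-3, caspase-9 and PARP, 1 μM over a time course. Cells were lysed for 30 min in NaCl/Tris pH 8.0/EDTA/NP-40 buffer with protease inhibitors. Equal protein was run on SDS-PAGE and transferred to nitrocellulose. Membranes were blocked in milk, incubated with primary antibodies for 3 h at room temperature and HRP secondary for 1 h, then developed by ECL.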

EU-1 [6] = assay: Downregulation of MDM2 expression in human EU-1 cells incubated for 8 hrs by Western blot analysis; type: functional, cell-based; details: dose <= 1.0 µM; how it was run: as §2
[7] = molecular target: E3 ubiquitin-protein ligase Mdm2 (Homo sapiens) (UniProt Q00987); assay: Inhibition of MDM2 in human EU-1 cells assessed as increase in p53 expression upto 1 uM incubated at 8 hrs by Western blot analysis; type: cell-based; how it was run: as §2
E3 ubiquitin-protein ligase Mdm2 (Homo sapiens), sequence (Q00987 whole entry, looked up): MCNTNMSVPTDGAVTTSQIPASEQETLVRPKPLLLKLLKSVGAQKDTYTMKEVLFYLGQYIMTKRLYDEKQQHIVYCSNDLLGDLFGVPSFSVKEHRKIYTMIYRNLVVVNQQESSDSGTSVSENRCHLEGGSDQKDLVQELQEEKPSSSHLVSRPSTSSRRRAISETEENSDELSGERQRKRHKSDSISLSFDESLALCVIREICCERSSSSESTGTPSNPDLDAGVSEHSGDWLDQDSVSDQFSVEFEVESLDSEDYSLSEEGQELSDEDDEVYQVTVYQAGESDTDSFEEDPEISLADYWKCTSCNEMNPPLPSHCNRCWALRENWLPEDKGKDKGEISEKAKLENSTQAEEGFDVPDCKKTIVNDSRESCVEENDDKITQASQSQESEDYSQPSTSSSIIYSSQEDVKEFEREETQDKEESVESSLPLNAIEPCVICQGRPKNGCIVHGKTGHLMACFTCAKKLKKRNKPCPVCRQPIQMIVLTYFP

[8] = molecular target: E3 ubiquitin-protein ligase Mdm2 (Homo sapiens) (UniProt Q00987); assay: Inhibition of MDM2 in human EU-1 cells assessed as increase in p21 expression upto 1 uM incubated at 8 hrs by Western blot analysis; type: cell-based; how it was run: as §2
[9] = molecular target: E3 ubiquitin-protein ligase Mdm2 (Homo sapiens) (UniProt Q00987); assay: Inhibition of MDM2 in human EU-1 cells assessed as increase in PUMA expression upto 1 uM incubated at 8 hrs by Western blot analysis; type: cell-based; how it was run: as §2
[10] = molecular target: E3 ubiquitin-protein ligase XIAP (Homo sapiens) (UniProt P98170); assay: Inhibition of XIAP in human EU-1 cells assessed as increase in caspase3 at 1 uM incubated upto 24 hrs by Western blot analysis; type: cell-based; how it was run: as §2
E3 ubiquitin-protein ligase XIAP (Homo sapiens), sequence (P98170 whole entry): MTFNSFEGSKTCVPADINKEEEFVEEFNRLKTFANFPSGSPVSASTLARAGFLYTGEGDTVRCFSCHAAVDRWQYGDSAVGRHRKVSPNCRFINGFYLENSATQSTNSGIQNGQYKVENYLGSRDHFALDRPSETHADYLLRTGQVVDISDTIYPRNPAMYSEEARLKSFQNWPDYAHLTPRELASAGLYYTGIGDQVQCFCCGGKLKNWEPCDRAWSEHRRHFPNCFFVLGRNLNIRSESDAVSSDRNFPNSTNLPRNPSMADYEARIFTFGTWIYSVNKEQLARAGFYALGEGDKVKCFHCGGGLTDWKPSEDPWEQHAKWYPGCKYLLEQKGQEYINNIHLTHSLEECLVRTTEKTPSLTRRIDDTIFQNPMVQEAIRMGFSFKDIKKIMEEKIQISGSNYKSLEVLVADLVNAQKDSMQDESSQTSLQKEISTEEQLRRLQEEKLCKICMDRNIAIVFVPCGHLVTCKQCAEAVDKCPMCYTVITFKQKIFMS

[11] = molecular target: E3 ubiquitin-protein ligase XIAP (Homo sapiens) (UniProt P98170); assay: Inhibition of XIAP in human EU-1 cells assessed as increase in caspase-9 at 1 uM incubated upto 24 hrs by Western blot analysis; type: cell-based; how it was run: as §2
[12] = molecular target: E3 ubiquitin-protein ligase XIAP (Homo sapiens) (UniProt P98170); assay: Inhibition of XIAP in human EU-1 cells assessed as increase in PARP at 1 uM incubated upto 24 hrs by Western blot analysis; type: cell-based; how it was run: as §2
[13] = molecular target: E3 ubiquitin-protein ligase Mdm2 (Homo sapiens) (UniProt Q00987); assay: Inhibition of MDM2 in human 22Rv1 cells assessed as increase in p53 expression upto 10 uM incubated at 24 hrs by Western blot analysis; type: cell-based
How it was run: (§3)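 22Rv1 or A375 cells grown to 80% confluence were exposed for 24 h to 1, 5 or 10 μM compound in DMEM. AMG-232 control ran at 100 nM–1 μM. Cells were lysed in RIPA with protease/phosphatase inhibitors, and 30 μg protein was run on SDS-PAGE/PVDF. Membranes were blocked in 5% milk and probed overnight at 4 °C for p53, c-PARP, MDM2 and GAPDH. Bands detected by HRP/ECL.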

[14] = molecular target: E3 ubiquitin-protein ligase Mdm2 (Homo sapiens) (UniProt Q00987); assay: Inhibition of MDM2 in human A-375 cells assessed as increase in p53 expression upto 10 uM incubated at 24 hrs by Western blot analysis; type: cell-based
How it was run: as §3, with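 “DMEM.” for “DMEM. AMG-232 control ran at 100 nM–1 μM.”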

[15] = molecular target: E3 ubiquitin-protein ligase Mdm2 (Homo sapiens) (UniProt Q00987); assay: Inhibition of MDM2 in human 22Rv1 cells assessed as increase in PARP expression upto 10 uM incubated at 24 hrs by Western blot analysis; type: cell-based; how it was run: as §3
[16] = molecular target: E3 ubiquitin-protein ligase Mdm2 (Homo sapiens) (UniProt Q00987); assay: Inhibition of MDM2 in human A-375 cells assessed as increase in PARP expression upto 10 uM incubated at 24 hrs by Western blot analysis; type: cell-based; how it was run: as §3
CWR22R [17] = assay: Antitumor activity against human 22Rv1 cells xenografted in NOD SCID mouse assessed as inhibition of tumor growth at 60 mg/kg, ip administered for 10 days and measured every 3 days; type: functional, organism-based; details: time 10.0 day
How it was run: (§4)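 Male humanized NSG mice, 8–9 weeks old, were injected s.c. in the right dorsal flank with 2 million 22Rv1 cells in medium/Matrigel 1:1. After ~14 days (mean tumor ~100 mm3), mice were randomized, n=5/group. Dosing was 60 mg/kg i.p. daily for 10 days in 5% DMSO/65% PEG400/30% saline, or vehicle alone. Caliper volume (a×b2×0.5) and body weight were recorded every 3 days.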

CWR22R [18] = assay: Antitumor activity against human 22Rv1 cells xenografted in NOD SCID mouse at 60 mg/kg, ip administered for 10 days and measured every 3 days; type: functional, organism-based; details: time 10.0 day; how it was run: as §4
[19] = Toxicity in NOD SCID mouse assessed as body weight loss at 60 mg/kg, ip administered for 10 days and measured every 3 days; type: organism-based; details: in vivo, 240 h, time 10 day; how it was run: as §4
CWR22R [20] = assay: Antitumor activity against human 22Rv1 cells xenografted in NOD SCID mouse assessed as decrease in MDM2 expression at 60 mg/kg, ip administered for 10 days by immunostaining analysis; type: functional, organism-based; details: time 10.0 day
How it was run: (§5)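 Tumors came from 22Rv1 xenografts in male NSG mice dosed i.p. daily for 10 days. Cryosections (10 μm) were fixed in 4% PFA and permeabilized with 0.25% Triton X-100, then blocked with 10% goat serum. Primary antibodies (1:200) against MDM2, cleaved caspase-3, cleaved PARP or CD31 were applied overnight at 4 °C, followed by fluorescent secondaries (1:1,000, 2 h) and a DAPI counterstain. Fluorescence intensity quantified as mean ± SEM.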

CWR22R [21] = assay: Antitumor activity against human 22Rv1 cells xenografted in NOD SCID mouse assessed as increase in cleaved caspase3 expression at 60 mg/kg, ip administered for 10 days by immunostaining analysis; type: functional, organism-based; details: time 10.0 day; how it was run: as §5
CWR22R [22] = assay: Antitumor activity against human 22Rv1 cells xenografted in NOD SCID mouse assessed as increase in cleaved PARP expression at 60 mg/kg, ip administered for 10 days by immunostaining analysis; type: functional, organism-based; details: time 10.0 day; how it was run: as §5
CWR22R [23] = assay: Antitumor activity against human 22Rv1 cells xenografted in NOD SCID mouse assessed as disruption of tumor vasculature at 60 mg/kg, ip administered for 10 days by immunostaining analysis; type: functional, organism-based; details: time 10.0 day; how it was run: as §5
A-375 [24] = assay: Antiproliferative activity against human A-375 cells assessed as inhibition of cell growth incubated for 72 hrs by MTS assay; details: A-375, 72 h

CC(=O)c1cccc(NS(=O)(=O)c2ccc3c(c2)C2OCCC2C(c2ccc(C(=O)C(C)C)cc2)N3)c1 (stereo not given)
IC50 [1]: 200 nM
IC50 (MDA-MB-231): 1500 nM
IC50 (CWR22R [2]): 5300 nM
inhibition (A-375 [3]): Active
inhibition (CWR22R [4]): Dose-Dependent Effect
Activity (EU-1 [5]): Tde
Activity (EU-1 [6]): Dose-Dependent Effect
inhibition [7]: Active
inhibition [8]: Active
inhibition [9]: Active
inhibition [10]: Active
inhibition [11]: Active
inhibition [12]: Active
inhibition [13]: Active
inhibition [14]: Active
inhibition [15]: Active
inhibition [16]: Active
Activity (CWR22R [17]): Active
Activity (CWR22R [18]): Active
Activity [19]: Non-Toxic
Activity (CWR22R [20]): Active
Activity (CWR22R [21]): Active
Activity (CWR22R [22]): Active
Activity (CWR22R [23]): Active
IC50 (A-375 [24]): 1000 nM
